Results pooled from the literature.
Compare with care: the assays were run in different laboratories.
Cell line: A549
Observed: cell growth or viability

SMILES | method | concentration | inhibition
COc1ccc(-c2nc(NN=C3C(=O)Nc4ccc(Cl)cc43)c3ccccc3n2)cc1OC | – | 30 µM | 10.9%
O=C1Nc2ccc(Br)cc2/C1=N/NC(=O)c1cc2ccccc2[nH]1 | – | 30 µM | 77%
COc1ccc(-c2nc(NN=C3C(=O)Nc4ccccc43)c3ccccc3n2)cc1OC | – | 30 µM | 58.6%
CN1C(=O)/C(=N\NC(=O)c2cc3ccccc3[nH]2)c2cc(Br)ccc21 | – | 30 µM | 97.4%
CCN(CC)CCNC(=O)c1c(C)[nH]c(/C=C2\C(=O)Nc3ccc(F)cc32)c1C | – | 30 µM | 85.7%
O=C(CN1C(=O)/C(=C/c2ccc([N+](=O)[O-])cc2)SC1=S)Nc1ccccc1 | MTT | 10 µM | 24.4%
CN1C(=O)/C(=N\NC(=O)c2cc3ccccc3[nH]2)c2cc(Cl)ccc21 | – | 30 µM | 95.8%
COc1ccc(-c2nc(NN=C3C(=O)Nc4ccc(Br)cc43)c3ccccc3n2)cc1OC | – | 10 µM | 77.1%
O=C(CN1C(=O)/C(=C/c2ccccc2Cl)SC1=S)Nc1ccccc1 | MTT | 10 µM | 20.5%
COc1cc(CNC(=O)C[C@H](C)CCC=C(C)C)ccc1OCc1cn(-c2ccc(Cl)cc2)nn1 | SRB | 10 µM | 55%
COc1cccc(/C=C2\SC(=S)N(CC(=O)Nc3ccccc3)C2=O)c1 | MTT | 10 µM | 25.7%
COc1cc2ncnc(NN=C3C(=O)Nc4ccc(Br)cc43)c2cc1OC | – | 10 µM | -4.3%
O=C1Nc2ccc(F)cc2/C1=N/NC(=O)c1cc2ccccc2[nH]1 | – | 30 µM | 6.9%
COc1ccc(/C=C2\SC(=S)N(CC(=O)Nc3ccccc3)C2=O)cc1 | MTT | 10 µM | 23%
COc1ccc2c(c1)/C(=N/NC(=O)c1cc3ccccc3[nH]1)C(=O)N2 | – | 30 µM | 85.3%
COc1ccccc1/C=C1\SC(=S)N(CC(=O)Nc2ccccc2)C1=O | MTT | 10 µM | 38.3%
Cc1ccc2c(c1)C(=NNc1nc3ccccc3n(C)c1=O)C(=O)N2 | – | 30 µM | 68.8%
O=C(CN1C(=O)/C(=C/c2cccc(Br)c2)SC1=S)Nc1ccccc1 | MTT | 10 µM | 25.8%
Cn1c(=O)c(NN=C2C(=O)Nc3ccc(Br)cc32)nc2ccccc21 | – | 30 µM | 84.9%
